MIN6 prolif-1 = inducers of beta-cell replication in MIN6 cells | 330,000 tested, 0.29% active | proliferation, % at 10 µM | MIN6 cells proliferation, ATPlite luminescence, 48 h; cells starved in 0.2% serum; 100% = growth in 10% serum | AID 2380;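 active = compounds whose signal lies at least 3.5 SD above the mean of all wells on their plate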
T cruzi repl = T. cruzi replication inhibition; inhibition, % (concentration not given with the values); AID 1885; T. cruzi beta-gal in NIH3T3, luminescence, 90 h; 300,000 tested, 1.4% active;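 active = mean inhibition across valid replicates above about 55%, limit read from the data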;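 also: signal also drops with host cell toxicity which is not excluded here; higher percent means less beta-gal luminescence so fewer parasites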
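System – NIH/3T3 host cells with β-galactosidase reporter T. cruzi · Doses – single 50 nL compound addition per well in DMSO · Reagent – 5000 T. cruzi trypomastigotes/well · Medium – Low-serum DMEM with 2% FBS · Timing – ≥90 h infection period, 3 h prior cell attachment · Evaluation – parasite load inhibition, % · Technique – GalScreen luminescence, 60 min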
H9c2 TAG inh = reduces triacylglycerol accumulation in H9c2 cells; Nile Red lipid (TAG) fluorescence; cells loaded with 200 µM oleic acid; inhibition, % at 12.5 µM; 230,000 tested, 0.66% active; AID 651582;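 active = pattern-corrected inhibition of lipid staining of at least 50% with the nuclear-stain viability signal not falling by more than 50%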
PG9 Ab binder = small molecules binding HIV-1 gp120 antibody PG9; TR-FRET gp120-PG9 antibody binding; inhibition, % at 6.7 µM; 360,000 tested, 0.43% active; in the data active = inhibition above about 8.5%
Rev-erbA mod = Rev-erb alpha (human) modulation; Rev-erbα–FITC-DNA binding, fluorescence polarization, 90 min; activity, % at 10 µM; 370,000 tested, 0.79% active; AID 1259318;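 active = activity above about 14%, limit read from the data; passing the limit was not always enough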
Target sequence (P20393 whole entry, looked up): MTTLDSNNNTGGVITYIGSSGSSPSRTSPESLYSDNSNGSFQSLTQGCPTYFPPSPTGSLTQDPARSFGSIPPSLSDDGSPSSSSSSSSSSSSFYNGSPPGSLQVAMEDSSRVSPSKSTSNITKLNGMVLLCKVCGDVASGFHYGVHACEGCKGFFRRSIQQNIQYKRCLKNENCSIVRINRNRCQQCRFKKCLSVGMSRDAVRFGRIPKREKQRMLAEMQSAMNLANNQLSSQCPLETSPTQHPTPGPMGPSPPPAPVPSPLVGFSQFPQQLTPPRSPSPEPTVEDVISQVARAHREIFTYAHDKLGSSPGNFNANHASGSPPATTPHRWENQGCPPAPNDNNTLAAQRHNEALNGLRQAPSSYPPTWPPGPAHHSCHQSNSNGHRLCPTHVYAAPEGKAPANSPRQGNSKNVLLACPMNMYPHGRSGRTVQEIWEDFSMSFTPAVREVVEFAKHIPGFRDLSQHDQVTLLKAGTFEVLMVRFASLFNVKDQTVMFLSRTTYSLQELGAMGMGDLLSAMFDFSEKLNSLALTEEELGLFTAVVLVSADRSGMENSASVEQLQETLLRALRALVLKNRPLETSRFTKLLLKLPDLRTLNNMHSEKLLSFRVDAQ
iPSC survival up = hiPSC single-cell survival enhancement. 360,000 tested, 0.044% active. survival enhancement, % at 20 µM. ATPlite luminescence; 100% = ROCK inhibitor wells, 0% = DMSO; in the data active = survival enhancement above about 18%;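 also: cells exposed to compounds for 16 hours before the ATP read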
MIN6 prolif-2 = MIN6 beta-cell replication induction, confirmed. shares compounds with MIN6 prolif-1. MIN6 beta-cell proliferation, ATPlite luminescence, 48 h; cells kept in 0.2% serum; scaled between 0.2% and 10% serum. proliferation increase, % at 50 µM. 920 tested, under 10 active. AID 463095;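 active = proliferation increase above 40% at any of the four tested concentrations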
Of the large screens only hits and unclear results are named; the others gave an inactive call (follow-up assays come after a bar, where shown). Shown are actives, neighbours in structure and some others; about 2.9% of the full set was active somewhere.

COc1cccc(CNC(=O)c2ccc(S(=O)(=O)N3CCCCC3)cc2)c1	none (no result: MIN6 prolif-1, T cruzi repl)
O=[N+]([O-])c1ccc(-n2nnnc2CN2CCCCC2)cc1	MIN6 prolif-1 9.3 | MIN6 prolif-2 inactive
COC(=O)CCC(=O)N1CCC(Oc2cccc(C(=O)NCc3ccccn3)c2)CC1	none (no result: MIN6 prolif-1, T cruzi repl)
CCOc1ncccc1C(=O)Nc1ccc(C)cn1	MIN6 prolif-1 11 | MIN6 prolif-2 inactive
Cc1ccc(S(=O)(=O)N(C)[C@H]2C[C@H]3c4cc(-c5ccc6c(c5)OCO6)ccc4CCN3C[C@H]2[C@H](C)O)cc1	none (no result: MIN6 prolif-1, T cruzi repl, H9c2 TAG inh, iPSC survival up)
CNc1cc(-c2ccc(O)cc2C)ncn1	none (no result: MIN6 prolif-1, T cruzi repl)
COc1ccc(Nc2nc(N(C)c3ccccc3)nc(N)c2[N+](=O)[O-])cc1	MIN6 prolif-1 10 (no result: H9c2 TAG inh) | MIN6 prolif-2 inactive
CCCOc1c(Cl)cc(C(=O)NC)cc1OC	MIN6 prolif-1 9.7 | MIN6 prolif-2 inactive
Cc1ccnc(NC(=O)CCC(=O)N(CC(=O)NCc2ccccc2)c2ccc3c(c2)OCO3)c1	none
CCCS(=O)(=O)NC(=O)C1(C)CCN(C(=O)c2cc(C)on2)C1 (centres undefined)	none (no result: MIN6 prolif-1, T cruzi repl)
c1ccc(CSc2ncccc2-c2nc3ccccc3[nH]2)cc1	none (no result: MIN6 prolif-1, T cruzi repl, H9c2 TAG inh, PG9 Ab binder, iPSC survival up)
COc1ccc(NS(=O)(=O)c2cccc(C(=O)NNC(=O)CNC(=O)c3cccc(C)c3)c2)cc1	MIN6 prolif-1 9.7 | MIN6 prolif-2 inactive
CCc1nnc2c(NCCc3ccc(OC)c(OC)c3)nc3ccccc3n12	none (no result: H9c2 TAG inh)
COc1cc2[nH]c(=O)n(CCCCCC(=O)NC3CCCC3)c(=O)c2cc1OC	MIN6 prolif-1 5.7 (no result: H9c2 TAG inh) | MIN6 prolif-2 inactive
CCn1c(SCC(=O)N/N=C/c2ccc(OC)c(OC)c2)nc2ccccc21	MIN6 prolif-1 7.8 (no result: T cruzi repl, H9c2 TAG inh) | MIN6 prolif-2 inactive

Bioassay records as filed in PubChem.
